Assay results published in ChEMBL document CHEMBL4251575, “Design, synthesis, and biological evaluation of 1,3-diarylisoquinolines as novel topoisomerase I catalytic inhibitors” (Eur J Med Chem, 2018).
Counter-ions that a name gives are not always drawn. Active and inactive are the calls of the source. The calls are words filed in the database; no cut-off is given here.

What was measured:
MCF-10A = experiment: Cytotoxicity against human MCF10A cells after 72 hrs by cell counting kit-8 analysis; assay type: cell-based
Outline: (§1)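 Cells seeded at 2×10^5 or 1×10^5 per well, grown overnight in medium with 10% FBS at 37 °C, 5% CO₂, then FBS-starved 4 h. Graded compound concentrations given for 72 h. CCK-8 then added for 4 h and absorbance read at 450 nm. IC50 from a four-parameter logistic fit; mean ± S.D. of three experiments, each in triplicate.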

T47D = experiment: Cytotoxicity against human T47D cells after 72 hrs by cell counting kit-8 analysis; assay type: functional, cell-based; outline: as §1
DU-145 = experiment: Cytotoxicity against human DU145 cells after 72 hrs by cell counting kit-8 analysis; assay type: functional, cell-based; details: DU-145, 72 h; outline: as §1
HCT-15 = experiment: Cytotoxicity against human HCT15 cells after 72 hrs by cell counting kit-8 analysis; assay type: functional, cell-based; details: HCT-15, 72 h; outline: as §1
[1] = target: T1, DNA topoisomerase 1 (Homo sapiens) (UniProt P11387); experiment: Inhibition of human recombinant DNA topoisomerase 1-mediated DNA relaxation at 100 uM incubated for 30 mins using pBR322 DNA substrate by ethidium bromide dye-based agarose gel electrophoresis relative to control camptothecin
T1 sequence (whole entry): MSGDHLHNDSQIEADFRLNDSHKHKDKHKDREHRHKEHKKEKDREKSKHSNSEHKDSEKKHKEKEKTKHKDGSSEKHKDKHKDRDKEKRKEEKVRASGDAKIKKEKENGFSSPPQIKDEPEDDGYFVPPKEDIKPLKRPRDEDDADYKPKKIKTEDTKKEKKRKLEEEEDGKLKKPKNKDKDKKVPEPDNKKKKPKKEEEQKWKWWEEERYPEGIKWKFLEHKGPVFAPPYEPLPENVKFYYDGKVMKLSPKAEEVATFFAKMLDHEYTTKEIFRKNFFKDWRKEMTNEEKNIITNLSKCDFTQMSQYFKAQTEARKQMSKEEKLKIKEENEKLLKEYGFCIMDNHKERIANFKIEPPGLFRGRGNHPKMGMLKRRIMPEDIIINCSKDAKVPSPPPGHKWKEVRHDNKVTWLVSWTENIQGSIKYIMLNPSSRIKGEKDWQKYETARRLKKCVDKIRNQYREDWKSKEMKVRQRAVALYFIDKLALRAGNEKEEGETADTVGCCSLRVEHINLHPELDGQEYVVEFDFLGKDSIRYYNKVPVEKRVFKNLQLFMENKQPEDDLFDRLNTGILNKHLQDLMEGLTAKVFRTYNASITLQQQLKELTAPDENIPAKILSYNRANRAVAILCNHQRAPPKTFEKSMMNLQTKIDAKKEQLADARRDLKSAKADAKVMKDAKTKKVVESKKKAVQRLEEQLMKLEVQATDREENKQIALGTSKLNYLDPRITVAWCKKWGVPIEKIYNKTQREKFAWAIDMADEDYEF
Outline: (§2)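 pBR322 (100 ng) with recombinant human topo I (0.4 units) in 10 mM Tris-HCl pH 7.9, 150 mM NaCl, 0.1% BSA, 1 mM spermidine, 5% glycerol, 30 min at 37 °C. Stopped with sarcosyl/glycerol/dye and run on 1% agarose/TAE at 15 V for 7 h. EtBr-stained; supercoiled DNA quantified as % inhibition. Relative values are the ratio to the camptothecin control.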

[2] = target: T1, DNA topoisomerase 1 (Homo sapiens); experiment: Inhibition of human recombinant DNA topoisomerase 1-mediated DNA relaxation at 20 uM incubated for 30 mins using pBR322 DNA substrate by ethidium bromide dye-based agarose gel electrophoresis relative to control camptothecin; outline: as §2
[3] = target: DNA topoisomerase 2-alpha (Homo sapiens) (UniProt P11388); experiment: Inhibition of human DNA topoisomerase 2 alpha-mediated DNA relaxation at 100 uM incubated for 30 mins using pBR322 DNA substrate by ethidium bromide dye-based agarose gel electrophoresis relative to control etoposide
Outline: (§3)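 Stopped with EDTA and run on 1% agarose/TAE at 25 V for 4 h. EtBr-stained; supercoiled DNA quantified as % inhibition. Relative values are the ratio to the etoposide control.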

[4] = target: T1, DNA topoisomerase 1 (Homo sapiens); experiment: Inhibition of human recombinant DNA topoisomerase 1-mediated DNA relaxation at 100 uM incubated for 30 mins using pBR322 DNA substrate by ethidium bromide dye-based agarose gel electrophoresis; outline: as §2
[5] = target: T1, DNA topoisomerase 1 (Homo sapiens); experiment: Inhibition of human recombinant DNA topoisomerase 1-mediated DNA relaxation at 20 uM incubated for 30 mins using pBR322 DNA substrate by ethidium bromide dye-based agarose gel electrophoresis; outline: as §2
[6] = target: DNA topoisomerase 2-alpha (Homo sapiens) (UniProt P11388); experiment: Inhibition of human DNA topoisomerase 2 alpha-mediated DNA relaxation at 100 uM incubated for 30 mins using pBR322 DNA substrate by ethidium bromide dye-based agarose gel electrophoresis; outline: as §3
[7] = target: DNA topoisomerase 2-alpha (Homo sapiens) (UniProt P11388); experiment: Inhibition of human DNA topoisomerase 2 alpha-mediated DNA relaxation at 20 uM incubated for 30 mins using pBR322 DNA substrate by ethidium bromide dye-based agarose gel electrophoresis relative to control etoposide; outline: as §3
Sus scrofa [8] = species: Sus scrofa; experiment: Inhibition of porcine brain tubulin polymerization at 10 uM after 61 mins by spectroscopic analysis
Outline: (§4)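 Porcine brain tubulin at 1.5 mg/mL final in cold PEM buffer (80 mM Na-PIPES pH 6.9, 1 mM MgCl₂, 30% glycerol, 1 mM EGTA) with 1 mM GTP. Compounds were dissolved in DMSO and diluted in PEM. They were pre-warmed 2 min at 37 °C before tubulin was added. DMSO vehicle and paclitaxel controls. A340 was read each minute for 61 min at 37 °C.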

[9] = target: DNA topoisomerase 2-alpha (Homo sapiens) (UniProt P11388); experiment: Inhibition of human DNA topoisomerase 2 alpha-mediated DNA relaxation at 20 uM incubated for 30 mins using pBR322 DNA substrate by ethidium bromide dye-based agarose gel electrophoresis; outline: as §3
Sus scrofa [10] = species: Sus scrofa; experiment: Induction of porcine brain tubulin polymerization at 10 uM after 61 mins by spectroscopic analysis; outline: as §4

Chain of DNA topoisomerase 2-alpha (Homo sapiens) (P11388 whole entry): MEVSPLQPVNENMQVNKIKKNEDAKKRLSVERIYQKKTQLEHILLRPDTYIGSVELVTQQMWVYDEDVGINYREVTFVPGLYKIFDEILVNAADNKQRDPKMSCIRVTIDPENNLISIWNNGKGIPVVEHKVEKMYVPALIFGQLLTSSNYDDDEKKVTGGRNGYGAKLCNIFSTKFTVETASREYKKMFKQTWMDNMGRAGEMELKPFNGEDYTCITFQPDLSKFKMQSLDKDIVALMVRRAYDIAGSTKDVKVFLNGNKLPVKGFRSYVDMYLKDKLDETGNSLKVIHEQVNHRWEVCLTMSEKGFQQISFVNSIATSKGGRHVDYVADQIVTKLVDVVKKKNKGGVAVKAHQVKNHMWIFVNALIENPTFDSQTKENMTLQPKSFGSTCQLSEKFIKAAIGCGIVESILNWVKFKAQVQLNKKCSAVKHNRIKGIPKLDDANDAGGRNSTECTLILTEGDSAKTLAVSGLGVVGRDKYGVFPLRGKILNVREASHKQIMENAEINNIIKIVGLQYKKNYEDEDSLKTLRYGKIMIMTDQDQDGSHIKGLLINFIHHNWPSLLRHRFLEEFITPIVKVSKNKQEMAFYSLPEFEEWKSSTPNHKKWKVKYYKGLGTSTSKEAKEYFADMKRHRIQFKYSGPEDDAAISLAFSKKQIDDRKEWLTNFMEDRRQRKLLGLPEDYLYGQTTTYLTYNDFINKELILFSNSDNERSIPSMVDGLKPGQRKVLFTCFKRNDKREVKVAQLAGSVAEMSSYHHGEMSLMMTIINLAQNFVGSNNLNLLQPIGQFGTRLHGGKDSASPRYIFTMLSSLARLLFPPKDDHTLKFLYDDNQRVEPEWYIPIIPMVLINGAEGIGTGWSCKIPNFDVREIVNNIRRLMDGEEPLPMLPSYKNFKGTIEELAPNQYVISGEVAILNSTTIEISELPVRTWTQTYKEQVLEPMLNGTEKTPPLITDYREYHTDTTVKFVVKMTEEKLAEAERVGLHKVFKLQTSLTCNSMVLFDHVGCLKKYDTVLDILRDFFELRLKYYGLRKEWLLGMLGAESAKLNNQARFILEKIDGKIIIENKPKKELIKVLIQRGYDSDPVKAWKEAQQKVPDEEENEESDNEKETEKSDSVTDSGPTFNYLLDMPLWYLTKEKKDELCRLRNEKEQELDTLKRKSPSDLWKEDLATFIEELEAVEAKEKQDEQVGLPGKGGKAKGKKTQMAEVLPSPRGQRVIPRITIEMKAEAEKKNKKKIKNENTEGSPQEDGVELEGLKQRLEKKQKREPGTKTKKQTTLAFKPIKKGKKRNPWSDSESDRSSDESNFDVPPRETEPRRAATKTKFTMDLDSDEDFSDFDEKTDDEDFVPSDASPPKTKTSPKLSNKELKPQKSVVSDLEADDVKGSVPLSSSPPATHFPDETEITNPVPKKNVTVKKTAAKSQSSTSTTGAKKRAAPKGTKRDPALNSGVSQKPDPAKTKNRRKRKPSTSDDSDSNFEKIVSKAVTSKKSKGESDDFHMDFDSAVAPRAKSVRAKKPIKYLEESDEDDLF

Row | Ratio [1] | Ratio [2] | Ratio [3] | inhibition [4] [%] | inhibition [5] [%] | inhibition [6] [%] | Ratio [7] | inhibition (Sus scrofa [8]) | inhibition [9] [%] | Tubulin polymerization induction (Sus scrofa [10]) | Activity (Sus scrofa [10]) | SMILES | IC50 (MCF-10A) [µM] | IC50 (T47D) [µM] | IC50 (DU-145) [µM] | IC50 (HCT-15) [µM]
1 | 0.58 | 0 | 0 | 43.2 | 0 | 0 |  |  |  |  |  | COc1ccc(-c2cc3ccccc3c(-c3cccc(OC)c3)n2)cc1 | > 50 | 0.86 | > 50 | 1.3
2 | 0 |  | 0.11 | 0 |  | 7.4 |  |  |  |  |  | COc1ccc(-c2cc3ccccc3c(-c3ccc(OC)cc3)n2)cc1 | > 50 | 0.85 |  | 2.79
3 | 0 |  | 0.82 | 0 |  | 51.2 | 1.17 | inactive | 40 | inactive |  | COc1cc(OC)cc(-c2cc3ccccc3c(-c3ccc(O)cc3)n2)c1 | 7.28 | 0.78 |  | 2.78
4 | 0.04 |  | 0 | 2.3 |  | 0 |  |  |  |  |  | COc1ccc(-c2nc(-c3ccc(OC)c(OC)c3)cc3cc(C)ccc23)cc1 | > 50 | 3.34 | > 50 | 28.7
5 | 0 |  | 0.12 | 0 |  | 7.7 |  |  |  |  |  | COc1ccc(-c2cc3ccccc3c(-c3cccc(N)c3)n2)cc1 | 18.8 | 0.95 |  | 2.35
6 | 0 |  | 0.37 | 0 |  | 23.6 |  |  |  |  |  | COc1cc(OC)cc(-c2cc3ccccc3c(-c3cccc(N)c3)n2)c1 | > 50 | 0.98 |  | 4.08
7 | 0.09 |  | 0 | 6.7 |  | 0 |  |  |  |  |  | COc1ccc(-c2cc3ccccc3c(-c3ccc(O)cc3)n2)cc1 | > 50 | 1.22 | > 50 | > 50
8 | 0.81 | 0.38 | 0.32 | 47.9 | 12.1 | 20.2 |  |  |  |  |  | COc1ccc(-c2cc3ccccc3c(-c3cccc(OCCCN(C)C)c3)n2)cc1 | 10.2 | 0.16 |  | 1.75
9 | 0.12 |  | 1.07 | 9.4 |  | 84.3 | 0 |  | 0 |  |  | COc1ccc(-c2cc3ccccc3c(-c3cccc(O)c3)n2)cc1 | 7.83 | 0.58 | 5.36 | 1.2
10 | 0 |  | 0.26 | 0 |  | 16.7 |  |  |  |  |  | COc1cc(OC)cc(-c2cc3ccccc3c(-c3cccc(OC)c3)n2)c1 | > 50 | 1.12 |  | 1.17
11 | 0 |  | 0.59 | 0 |  | 37.3 | 0.9 | inactive | 30.9 | inactive |  | COc1cc(OC)cc(-c2cc3ccccc3c(-c3cccc(O)c3)n2)c1 | 6.77 | 0.76 |  | 0.84

Second part, the compound before the results:

Row | SMILES | Ratio [1] | Ratio [2] | Ratio [3] | inhibition [4] [%] | inhibition [5] [%] | inhibition [6] [%] | Ratio [7] | inhibition (Sus scrofa [8]) | inhibition [9] [%] | Tubulin polymerization induction (Sus scrofa [10]) | Activity (Sus scrofa [10]) | IC50 (MCF-10A) [µM] | IC50 (T47D) [µM] | IC50 (DU-145) [µM] | IC50 (HCT-15) [µM]
12 | COc1ccc(-c2cc3cc(C)ccc3c(-c3cccc(N)c3)n2)cc1OC | 0.11 |  | 0.11 | 7.2 |  | 6.9 |  |  |  |  |  | 5.6 | 0.45 |  | 2.7
13 | COc1cc(OC)cc(-c2cc3cc(OC)c(OC)cc3c(-c3cccc(O)c3)n2)c1 | 0.06 |  | 0 | 4.6 |  | 0 |  |  |  |  |  | 5.9 | 3.92 | 8.12 | 0.54
14 | COc1ccc(-c2cc3cc(C)ccc3c(-c3ccc(OCCN(C)C)cc3)n2)cc1OC | 1.22 | 0 | 1.24 | 79.6 | 0 | 75.8 | 0.41 |  | 15.3 |  |  | 5.31 | 2.33 |  | 0.97
15 | COc1ccc(-c2cc3cc(C)ccc3c(-c3cccc(O)c3)n2)cc1OC | 0.03 |  | 0.38 | 1.7 |  | 34.5 | 0.01 |  | 0.4 |  |  | 13.5 | 4.34 | 6.51 | 0.37
16 | COc1ccc(-c2cc3cc(C)ccc3c(-c3cccc(O)c3)n2)c(C)c1 | 1.13 | 2.46 | 0.2 | 73.4 | 70.4 | 12.3 |  | Active |  | inactive |  | 5.05 | 0.56 |  | 1.75
17 | CC(=O)O[C@H]1C(=O)[C@@]2(C)[C@H]([C@H](OC(=O)c3ccccc3)[C@]3(O)C[C@H](OC(=O)[C@H](O)[C@@H](NC(=O)c4ccccc4)c4ccccc4)C(C)=C1C3(C)C)[C@]1(OC(C)=O)CO[C@@H]1C[C@@H]2O |  |  |  |  |  |  |  |  |  |  | Active |  |  |  | 
18 | COc1ccc(-c2cc3cc(C)ccc3c(-c3cccc(OCCN(C)C)c3)n2)c(C)c1 | 0.05 |  | 0.81 | 3.7 |  | 49.6 | 0.35 |  | 13.2 |  |  | 6.35 | 0.6 |  | 2.2
19 | COc1ccc(-c2cc3cc(C)ccc3c(-c3cccc(OCCCN(C)C)c3)n2)c(C)c1 | 0.6 | 0 | 0.67 | 39.3 | 0 | 40.9 | 0.28 |  | 10.5 |  |  | 6.07 | 0.29 |  | 0.87
20 | COc1ccc(-c2cc3cc(C)ccc3c(-c3ccc(O)cc3)n2)cc1OC | 0.005 |  | 0.4 | 0.3 |  | 36.5 | 0 |  | 0 |  |  | 18.1 | 4.42 | 5.98 | 2.52
21 | COc1cccc(-c2nc(-c3ccc(OC)c(OC)c3)cc3cc(C)ccc23)c1 | 0.05 |  | 0 | 2.9 |  | 0 |  |  |  |  |  | > 50 | 7.86 | > 50 | 1.84
22 | COc1ccc(/C=C\c2cc(OC)c(OC)c(OC)c2)cc1O |  |  |  |  |  |  |  | 100% |  |  |  |  |  |  | 
23 | COc1cccc2c1C(=O)c1c(O)c3c(c(O)c1C2=O)C[C@@](O)(C(=O)CO)C[C@@H]3O[C@H]1C[C@H](N)[C@H](O)[C@H](C)O1 [DOXORUBICIN HYDROCHLORIDE] |  |  |  |  |  |  |  |  |  |  |  | 0.93 |  |  | 
